Source: ChEMBL document CHEMBL1123730, “Synthesis and pharmacological evaluation of a new class of 2-(2-aminothiazol-4-yl)-2-hydrazonoacetamido cephalosporins” (J Med Chem, 1987)
Converted amounts (≈) assume the structure as drawn.

How the values were obtained:
[1] = Distribution (50 mg/kg) was determined in kidney 15 min after intravenous administration; assay type: ADME, organism-based; details: read-out: Tissue distribution
Procedure, shortened: (§1)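 Wistar rats (200-250 g, groups of five) given 50 mg/kg in sterile water iv or im; killed at set times, lung, liver and kidney homogenized in 0.1 M pH 7.3 phosphate buffer (tissue:buffer 1:5). Drug assayed by agar diffusion on Nutrient Agar with E. coli ATCC 10536 (37 °C, 18 h); standards in phosphate buffer; detection limit 0.5 μg/mL; mean ± SEM.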

[2] = Distribution (50 mg/kg) was determined in kidney 5 min after intravenous administration; assay type: ADME, organism-based; details: read-out: Tissue distribution; procedure, shortened: as §1
[3] = Distribution (50 mg/kg) was determined in liver 120 min after intravenous administration; assay type: ADME, organism-based; details: read-out: Tissue distribution; procedure, shortened: as §1
[4] = Distribution (50 mg/kg) was determined in liver 15 min after intravenous administration; assay type: ADME, organism-based; details: read-out: Tissue distribution; procedure, shortened: as §1
[5] = Distribution (50 mg/kg) was determined in liver 30 min after intravenous administration; assay type: ADME, organism-based; details: read-out: Tissue distribution; procedure, shortened: as §1
[6] = Distribution (50 mg/kg) was determined in liver 5 min after intramuscular administration; assay type: ADME, organism-based; details: in vivo, im; procedure, shortened: as §1
[7] = Distribution (50 mg/kg) was determined in liver 5 min after intravenous administration; assay type: ADME, organism-based; details: read-out: Tissue distribution; procedure, shortened: as §1
[8] = Distribution (50 mg/kg) was determined in lung 30 min after intravenous administration; assay type: ADME, organism-based; details: read-out: Tissue distribution; procedure, shortened: as §1
[9] = Distribution (50 mg/kg) was determined in lung 5 min after intravenous administration; assay type: ADME, organism-based; details: read-out: Tissue distribution; procedure, shortened: as §1
[10] = Serum level was determined at 15 min after an intravenous administration of 50 mg/kg in rats; assay type: ADME, organism-based; set-up: dose 50 mg/kg, route intravenous; details: rat, read-out: Serum level
Procedure, shortened: (§2)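 Dose 50 mg/kg in sterile water, iv or im, to Wistar rats 200-250 g, five per time point; killed at set intervals, blood centrifuged for serum. Antibiotic measured by agar diffusion on Nutrient Agar with E. coli ATCC 10536 (37 °C, 18 h), standards diluted in serum; detection limit 1 μg/mL. Mean ± SEM of five rats.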

[11] = Serum level was determined at 15 min after intramuscular administration of 50 mg/kg in rats; assay type: ADME, organism-based; set-up: dose 50 mg/kg, route intramuscular; details: rat, im, read-out: Serum level; procedure, shortened: as §2
[12] = Serum level was determined at 240 min after intramuscular administration of 50 mg/kg in rats; assay type: ADME, organism-based; set-up: dose 50 mg/kg, route intramuscular; details: rat, im, read-out: Serum level; procedure, shortened: as §2
[13] = Serum level was determined at 30 min after intramuscular administration of 50 mg/kg in rats; assay type: ADME, organism-based; set-up: dose 50 mg/kg, route intramuscular; details: rat, im, read-out: Serum level; procedure, shortened: as §2
[14] = Serum level was determined at 5 min after intramuscular administration of 50 mg/kg in rats; assay type: ADME, organism-based; set-up: dose 50 mg/kg, route intramuscular; details: rat, im, read-out: Serum level; procedure, shortened: as §2
[15] = Serum level was determined at 120 min after an intravenous administration of 50 mg/kg in rats; assay type: ADME, organism-based; set-up: dose 50 mg/kg, route intravenous; details: rat, read-out: Serum level; procedure, shortened: as §2
[16] = Serum level was determined at 120 min after intramuscular administration of 50 mg/kg in rats; assay type: ADME, organism-based; set-up: dose 50 mg/kg, route intramuscular; details: rat, im, read-out: Serum level; procedure, shortened: as §2
[17] = system: Escherichia coli; experiment: Minimum inhibitory concentration against Escherichia coli ISM strain; assay type: functional
[18] = system: Enterobacter; experiment: Geometrical average of minimum bactericidal concentration was determined in isosensitest broth against Enterobacter; assay type: functional
[19] = system: Enterobacter; experiment: Geometrical average of minimum inhibitory concentration was determined in isosensitest broth against Enterobacter; assay type: functional
[20] = system: Klebsiella; experiment: Geometrical average of minimum bactericidal concentration was determined in isosensitest broth against Klebsiella; assay type: functional
[21] = system: Klebsiella; experiment: Geometrical average of minimum inhibitory concentration was determined in isosensitest broth against Klebsiella; assay type: functional
[22] = system: Pseudomonas; experiment: Geometrical average of minimum bactericidal concentration was determined in isosensitest broth against Pseudomonas; assay type: functional
[23] = system: Sarcina; experiment: Geometrical average of minimum bactericidal concentration was determined in isosensitest broth against Sarcina; assay type: functional
[24] = system: Sarcina; experiment: Geometrical average of minimum inhibitory concentration was determined in isosensitest broth against Sarcina; assay type: functional
[25] = system: Salmonella; experiment: Geometrical average of minimum bactericidal concentration was determined in isosensitest broth against Salmonella; assay type: functional
[26] = system: Streptococcus; experiment: Geometrical average of minimum inhibitory concentration was determined in isosensitest broth against Streptococcus; assay type: functional
[27] = system: Staphylococcus aureus; experiment: Geometrical average of minimum inhibitory concentration was determined in isosensitest broth against Staphylococcus (P); assay type: functional
[28] = system: Staphylococcus; experiment: Geometrical average of minimum bactericidal concentration was determined in isosensitest broth against Staphylococcus (10); assay type: functional
[29] = Geometrical average of minimum inhibitory concentration was determined in isosensitest broth against gram-positive strains.; assay type: functional
[30] = Half-life administered, intramuscularly; assay type: ADME; details: im
Procedure, shortened: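 Wistar rats (200-250 g, groups of five) given 50 mg/kg in sterile water iv or im; killed at 5-360 min, serum separated. Levels by agar diffusion bioassay, E. coli ATCC 10536 test organism, 37 °C 18 h, standards in serum (detection limit 1 μg/mL); elimination half-life derived from serum time course.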

In the case of Cn1nnnc1SCC1=C(C(=O)O)N2C(=O)[C@@H](NC(=O)/C(=N/N)c3csc(N)n3)[C@H]2SC1, the concentration at 0.25 h [1] was 50600 ng/g, the concentration at 5 min [2] was 107000 ng/g and the concentration at 2 h [3] was ≤ 5000 ng/g. For the same compound, the concentration at 0.25 h [4] was 25800 ng/g, the concentration at 0.5 h [5] was 18800 ng/g and the Tissue distribution [6] was “Undetectable”. The concentration at 5 min [7] was 43200 ng/g, the concentration at 0.5 h [8] was 8970 ng/g and the concentration at 5 min [9] was 26400 ng/g. It also gave a concentration at 0.25 h [10] of 137000 ng/mL, a concentration at 0.25 h [11] of 86200 ng/mL and a concentration at 4 h [12] of 10200 ng/mL. It also gave a concentration at 0.5 h [13] of 96200 ng/mL, a concentration at 5 min [14] of 34600 ng/mL and a concentration at 2 h [15] of 20500 ng/mL. The concentration at 2 h [16] was 32900 ng/mL, the MIC [17] was 1.1 µg/mL (≈ 2.22 µM) and the MBC [18] was 3.12 µg/mL (≈ 6.28 µM). The MIC [19] was 1.96 µg/mL (≈ 3.95 µM), the MBC [20] was 2.78 µg/mL (≈ 5.6 µM) and the MIC [21] was 1.17 µg/mL (≈ 2.36 µM). For the same compound, the MBC [22] was > 100 µg/mL, the MBC [23] was 2.21 µg/mL (≈ 4.45 µM) and the MIC [24] was 1.56 µg/mL (≈ 3.14 µM). The MBC [25] was 1.79 µg/mL (≈ 3.6 µM), the MIC [26] was 25 µg/mL (≈ 50.3 µM) and the MIC [27] was 35.3 µg/mL (≈ 71.1 µM). It also gave an MBC [28] of 11.3 µg/mL (≈ 22.7 µM), an MIC [29] of 4.95 µg/mL (≈ 9.97 µM) and a half-life [30] of 1.15 h.
